In ChEMBL document CHEMBL1133729, “Design, synthesis, and structure-activity relationships of phthalimide-phenylpiperazines: a novel series of potent and selective alpha(1)(a)-adrenergic receptor antagonists” (J Med Chem, 2000):
pKi: −log10 of the molar value.

Columns and labels:
[1] = biological target: T1, Alpha-1B adrenergic receptor (Homo sapiens, UniProt P35368); assay: Binding affinity towards cloned human alpha-1B adrenergic receptor was determined using [125]-HEAT as radioligand
T1 sequence (P35368 whole entry): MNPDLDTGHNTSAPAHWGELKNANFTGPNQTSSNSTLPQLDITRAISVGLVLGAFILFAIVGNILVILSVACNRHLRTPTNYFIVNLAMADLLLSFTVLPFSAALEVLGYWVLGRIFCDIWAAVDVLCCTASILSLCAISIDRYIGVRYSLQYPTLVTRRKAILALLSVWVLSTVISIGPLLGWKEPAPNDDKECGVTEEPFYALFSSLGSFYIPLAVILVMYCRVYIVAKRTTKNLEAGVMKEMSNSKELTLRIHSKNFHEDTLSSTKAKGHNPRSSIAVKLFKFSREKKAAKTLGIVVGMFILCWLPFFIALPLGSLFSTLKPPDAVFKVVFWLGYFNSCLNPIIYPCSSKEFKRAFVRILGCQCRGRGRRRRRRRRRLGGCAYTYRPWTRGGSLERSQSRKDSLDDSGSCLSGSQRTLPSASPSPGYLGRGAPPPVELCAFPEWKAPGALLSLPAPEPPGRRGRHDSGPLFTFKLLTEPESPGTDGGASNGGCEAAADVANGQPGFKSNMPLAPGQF
In short: (§1)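 Human α1a, α1b and α1d cDNAs transiently expressed in COS-1 cells (DEAE-dextran); membranes harvested 72 h post-transfection. Competition versus 50 pM [125I]HEAT (final), 0.1 pM–10 μM test compound in half-log steps, in TNE buffer pH 7.4. Membrane protein 0.1 μg (α1a, α1b) or 2.6 μg (α1d); 1 h at 25 °C. Filtration, scintillation counting; Ki = IC50/(1 + [L]/Kd). Ratios are subtype Ki over α1a Ki.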

[2] = biological target: T2, Alpha-1D adrenergic receptor (Homo sapiens, UniProt P25100); assay: Binding affinity towards cloned human alpha-1D adrenergic receptor was determined using [125]-HEAT as radioligand; in short: as §1
T2 sequence (P25100 whole entry): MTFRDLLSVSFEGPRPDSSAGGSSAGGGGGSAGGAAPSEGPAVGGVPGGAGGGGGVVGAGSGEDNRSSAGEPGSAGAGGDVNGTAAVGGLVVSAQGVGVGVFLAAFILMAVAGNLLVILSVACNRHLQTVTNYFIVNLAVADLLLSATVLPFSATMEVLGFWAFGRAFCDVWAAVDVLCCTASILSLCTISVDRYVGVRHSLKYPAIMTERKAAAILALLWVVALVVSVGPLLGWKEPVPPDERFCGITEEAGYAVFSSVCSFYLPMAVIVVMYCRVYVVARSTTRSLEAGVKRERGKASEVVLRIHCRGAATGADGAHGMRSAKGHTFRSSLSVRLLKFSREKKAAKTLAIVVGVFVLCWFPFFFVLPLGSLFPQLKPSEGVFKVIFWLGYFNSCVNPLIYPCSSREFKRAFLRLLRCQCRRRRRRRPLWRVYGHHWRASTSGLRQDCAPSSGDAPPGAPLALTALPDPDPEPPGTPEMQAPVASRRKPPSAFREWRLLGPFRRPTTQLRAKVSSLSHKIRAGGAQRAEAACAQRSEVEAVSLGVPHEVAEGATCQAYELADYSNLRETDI

[3] = biological target: T3, Alpha-1A adrenergic receptor (Homo sapiens, UniProt P35348); assay: Binding affinity towards cloned human alpha-1A adrenergic receptor was determined using [125]-HEAT as radioligand
T3 sequence (P35348 whole entry): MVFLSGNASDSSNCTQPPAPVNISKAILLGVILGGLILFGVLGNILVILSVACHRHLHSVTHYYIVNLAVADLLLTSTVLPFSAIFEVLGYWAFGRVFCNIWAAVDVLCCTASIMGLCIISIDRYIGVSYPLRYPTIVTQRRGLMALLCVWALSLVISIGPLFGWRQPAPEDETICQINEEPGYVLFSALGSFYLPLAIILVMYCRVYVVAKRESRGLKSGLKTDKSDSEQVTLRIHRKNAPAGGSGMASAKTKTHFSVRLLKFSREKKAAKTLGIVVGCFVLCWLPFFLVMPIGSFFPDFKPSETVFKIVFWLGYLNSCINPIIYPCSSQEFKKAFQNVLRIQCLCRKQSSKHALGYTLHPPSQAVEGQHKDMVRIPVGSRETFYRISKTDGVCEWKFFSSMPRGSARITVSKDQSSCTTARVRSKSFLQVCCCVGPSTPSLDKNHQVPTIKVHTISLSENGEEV

[4] = tested on: Alpha-1D/Alpha-1A adrenergic receptor (Homo sapiens); assay: Ratio of binding affinity towards Alpha1d to Alpha-1A
[5] = biological target: Adrenergic receptors; alpha-1 A & B (Homo sapiens) (UniProt P35348+P35368); assay: Ratio of binding affinity towards Alpha1b to Alpha-1A; format: protein assay; in short: as §1

pKi [1]	pKi [2]	pKi [3]	Ratio [4]	Ratio [5]	Compound
< 5.76	6.91	–	–	–	COc1ccc(N2C(=O)c3ccc(C(=O)NC[C@H](O)CN4CCN(c5ccccc5OC(C)C)CC4)cc3C2=O)cc1
< 5.70	7.19	9.05	72	> 1820	CC(C)Oc1ccccc1N1CCN(CC(O)CNC(=O)c2ccc3c(c2)C(=O)N(c2ccccc2)C3=O)CC1 (stereo not given)
6.22	7.39	9.12	54	800	CC(C)Oc1ccccc1N1CCN(CC(O)CNC(=O)c2ccc3c(c2)C(=O)N(c2cccc(Cl)c2)C3=O)CC1 (stereo not given)
< 5.70	7.21	9.18	–	> 3030	Cc1ccc(N2C(=O)c3ccc(C(=O)NCC(O)CN4CCN(c5ccccc5OC(C)C)CC4)cc3C2=O)cc1 (stereo not given)
< 5.70	7.28	–	–	–	COc1ccc(N2C(=O)c3ccc(C(=O)NC[C@@H](O)CN4CCN(c5ccccc5OC(C)C)CC4)cc3C2=O)cc1
< 5.70	7.12	8.82	–	> 1220	CC(C)Oc1ccccc1N1CCN(CC(O)CNC(=O)c2ccc3c(c2)C(=O)N(c2cccc(F)c2)C3=O)CC1 (stereo not given)
6.33	7.82	9.74	–	2580	CC(C)Oc1ccccc1N1CCN(CCCNC(=O)c2ccc3c(c2)C(=O)N(c2ccc(N(C)C)cc2)C3=O)CC1
< 5.70	7.25	9.01	57	> 2040	COc1ccc(N2C(=O)c3ccc(C(=O)NCC(O)CN4CCN(c5ccccc5OC(C)C)CC4)cc3C2=O)cc1OC (stereo not given)
< 5.70	7.29	–	–	–	COc1ccc(N2C(=O)c3ccc(C(=O)NCC(O)CN4CCN(c5ccccc5OC(C)C)CC4)cc3C2=O)cc1 (stereo not given)
< 5.70	7.20	8.10	–	> 250	CC(C)Oc1ccccc1N1CCN(C[C@H](O)CNC(=O)c2ccc3c(c2)C(=O)N(c2cccc(F)c2)C3=O)CC1
< 5.70	7.42	8.74	–	> 1110	CC(C)Oc1ccccc1N1CCN(CC(O)CNC(=O)c2ccc3c(c2)C(=O)N(c2ccc([N+](=O)[O-])cc2)C3=O)CC1 (stereo not given)
< 5.70	6.39	8.16	–	> 290	COC(CNC(=O)c1ccc2c(c1)C(=O)N(c1cccc(F)c1)C2=O)CN1CCN(c2ccccc2OC(C)C)CC1 (stereo not given)
< 5.78	6.95	8.82	–	> 1100	CC(C)Oc1ccccc1N1CCN(CC(O)CNC(=O)c2ccc3c(c2)C(=O)N(c2ccc(F)cc2)C3=O)CC1 (stereo not given)
< 5.70	6.82	8.91	125	> 1640	COc1cc(N2C(=O)c3ccc(C(=O)NCC(O)CN4CCN(c5ccccc5OC(C)C)CC4)cc3C2=O)cc(OC)c1OC (stereo not given)
6.59	8.00	9.70	50	1270	CC(C)Oc1ccccc1N1CCN(CCCNC(=O)c2ccc3c(c2)C(=O)N(c2ccc(O)cc2)C3=O)CC1
5.79	7.14	8.83	–	1110	COc1ccccc1N1C(=O)c2ccc(C(=O)NCC(O)CN3CCN(c4ccccc4OC(C)C)CC3)cc2C1=O (stereo not given)
5.91	7.29	8.92	43	1030	CC(C)Oc1ccccc1N1CCN(CC(O)CNC(=O)c2ccc3c(c2)C(=O)N(c2ccc(Cl)c(Cl)c2)C3=O)CC1 (stereo not given)
< 5.70	7.40	9.10	–	> 2000	CC(C)Oc1ccccc1N1CCN(CC(O)CNC(=O)c2ccc3c(c2)C(=O)N(c2ccc(N(C)C)cc2)C3=O)CC1 (stereo not given)
6.22	7.26	9.02	–	640	CC(C)Oc1ccccc1N1CCN(CC(O)CNC(=O)c2ccc3c(c2)C(=O)N(c2ccc(Cl)cc2)C3=O)CC1 (stereo not given)
< 5.70	6.86	9.34	–	> 4350	CC(C)Oc1ccccc1N1CCN(C[C@@H](O)CNC(=O)c2ccc3c(c2)C(=O)N(c2ccc(O)cc2)C3=O)CC1
< 5.70	7.14	9.05	–	> 2220	Cc1cccc(N2C(=O)c3ccc(C(=O)NCC(O)CN4CCN(c5ccccc5OC(C)C)CC4)cc3C2=O)c1 (stereo not given)
< 5.70	7.12	8.52	–	> 650	CC(C)Oc1ccccc1N1CCN(CC(O)CNC(=O)c2ccc3c(c2)C(=O)N(c2ccc(C(C)(C)C)cc2)C3=O)CC1 (stereo not given)
< 5.70	7.55	9.06	–	> 2270	CC(C)Oc1ccccc1N1CCN(CC(O)CNC(=O)c2ccc3c(c2)C(=O)N(c2ccc(O)cc2)C3=O)CC1 (stereo not given)
< 5.70	6.27	7.66	–	> 90	COc1ccccc1N1CCN(CC(O)CNC(=O)c2ccc3c(c2)C(=O)N(c2cccc(F)c2)C3=O)CC1 (stereo not given)
< 5.70	6.86	8.37	–	> 470	CCOc1ccccc1N1CCN(CC(O)CNC(=O)c2ccc3c(c2)C(=O)N(c2cccc(F)c2)C3=O)CC1 (stereo not given)
